Assays:
caspase 7 = assay: Activation of apoptosis; type: cell-based; details: same concentration of 5b and 1
[1] = Rate of reaction of prodrugs with 4 mM GSH; type: in vitro ADME; details: for kGSH/kGSH (mean ± SD): rate with GSH alone, normalised to itself
[2] = system: panel of NSCLC cell lines; assay: Proliferation of panel of NSCLC cell lines; type: cell-based; details: Homo sapiens, read-out: IC50 range over panel of NSCLC cell lines
Summary of the method: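 Cell lines from ATCC were cultured per the supplier's protocol and tested by MTT assay per the kit protocol. Each concentration was run in six repeats, in at least two independent experiments. IC50 values were obtained by curve fitting.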

[3] = Analysis of metabolites in resected tumors; type: in vivo, NCr nu/nu athymic mice; details: resected tumors after 92 μmol/kg i.v., 2 times a week for 4 weeks
Summary of the method: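 A549 cells, passaged at most four times in RPMI 1640 with 10% FBS, were harvested at 70–80% confluence and implanted s.c. at 5 × 10^6 cells/0.2 mL PBS into NCr nu/nu mice. At about 3 mm × 3 mm, mice were randomised into groups of 12. Test compound was given by tail vein at 92 μmol/kg in 20 μL DMSO, twice weekly for 4 weeks. Tumours were removed at euthanasia right after the last dose and frozen immediately for metabolite analysis.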

H1703 NSCLC cells = assay: Alkaline Comet assay; type: cell-based, human; details: H1703, 24 h treatment, 5 μM
[4] = system: A549 human lung adenocarcinoma xenografts; assay: A549 xenograft tumor growth; type: in vivo, NCr nu/nu athymic mice; details: 92 μmol/kg intravenously, 2 times a week for 4 weeks; compared to 1 or saline controls
recombinant GSTP1 = assay: GSTP1-catalyzed reaction of prodrug with GSH; type: in vitro ADME; details: recombinant GSTP1 versus GSH alone
Summary of the method: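 Kinetics were run at 37 °C by UV–visible spectrophotometry in 0.1 M phosphate buffer pH 7.4 with 50 μM DTPA and 4 mM GSH, with or without 40 nM GST. Substrate (typically 10 μM) was added after buffer and enzyme reached thermal equilibrium. Absorbance was followed at 302 nm, and the rate came from a first-order exponential fit.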

A549 NSCLC cells = assay: Cellular uptake and metabolism by LC/MS; type: in vitro ADME, human; details: A549, 10 μM, any time point from 5 min to 1 h
Summary of the method: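 A549 cells were plated in 75 cm2 flasks overnight at 37 °C, then exposed to 10 μM test compound for varying times. Cells were lysed by scraping in 10 mM HCl/acetonitrile, 5% sulfosalicylic acid was added, and samples were spun at 12000g for 15 min and filtered. Analysis was by Q-TOF LC/MS in positive ion mode: C18 column, water/acetonitrile/0.1% formic acid gradient, extracted ion chromatograms at [M+H]+, with a lysate spiked with authentic compound as reference.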

[5] = system: A549 lung adenocarcinoma cells; assay: Immunoblot analysis of glutathionylation, stress signaling and apoptosis; type: cell-based, human
Summary of the method: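 A549 lysates from cells treated with test compound (1 μM for the apoptosis markers) were immunoblotted for p38, eIF2α phosphorylation, CHOP, BiP, ATF4, p53 Ser15, Puma, and cleaved caspases 8, 3 and 7 and PARP. […] Blots are representative of at least three independent experiments.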

A549 cells = assay: Colony forming assay; type: cell-based, human; details: A549, combination treatment of 14 and 13
PARP-1 enzyme = PARP-1 enzyme (Homo sapiens, UniProt P09874); assay: PARP-1 enzyme inhibition; type: biochemical; details: presence or absence of GSH (4 mM)/GSTP1 (40 nM)
Chain of PARP-1 enzyme (P09874 whole entry): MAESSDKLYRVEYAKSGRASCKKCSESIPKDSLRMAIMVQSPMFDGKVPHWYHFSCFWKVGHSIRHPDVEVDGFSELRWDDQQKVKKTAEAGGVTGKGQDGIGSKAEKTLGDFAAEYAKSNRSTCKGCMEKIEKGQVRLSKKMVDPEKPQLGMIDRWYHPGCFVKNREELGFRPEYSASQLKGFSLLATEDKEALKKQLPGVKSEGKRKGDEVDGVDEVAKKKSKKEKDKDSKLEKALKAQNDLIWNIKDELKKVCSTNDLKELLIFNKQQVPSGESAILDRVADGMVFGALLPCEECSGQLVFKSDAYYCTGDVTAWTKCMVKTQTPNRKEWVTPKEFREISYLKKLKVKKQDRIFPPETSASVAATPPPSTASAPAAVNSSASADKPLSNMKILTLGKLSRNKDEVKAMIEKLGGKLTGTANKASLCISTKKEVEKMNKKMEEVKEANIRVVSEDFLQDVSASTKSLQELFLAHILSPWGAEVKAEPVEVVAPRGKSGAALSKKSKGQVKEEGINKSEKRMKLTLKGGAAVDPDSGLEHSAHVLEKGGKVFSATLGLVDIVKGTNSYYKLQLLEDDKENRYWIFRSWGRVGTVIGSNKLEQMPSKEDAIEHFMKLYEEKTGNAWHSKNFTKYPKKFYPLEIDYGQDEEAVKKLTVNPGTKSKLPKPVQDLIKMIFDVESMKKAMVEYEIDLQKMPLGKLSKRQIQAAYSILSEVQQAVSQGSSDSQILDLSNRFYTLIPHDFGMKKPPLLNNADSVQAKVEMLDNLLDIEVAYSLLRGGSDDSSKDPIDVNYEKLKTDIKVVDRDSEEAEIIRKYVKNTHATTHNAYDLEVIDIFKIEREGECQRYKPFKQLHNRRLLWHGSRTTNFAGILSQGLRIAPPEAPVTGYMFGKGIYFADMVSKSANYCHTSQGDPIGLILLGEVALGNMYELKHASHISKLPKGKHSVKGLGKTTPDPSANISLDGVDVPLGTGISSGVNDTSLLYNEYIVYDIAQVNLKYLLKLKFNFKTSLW

Row | SMILES | apoptotic signal (cleaved caspase 7) (caspase 7) | kGSH/kGSH (mean ± SD) [1] | IC50 [2] [µM] | parent drug and liberated PARP-1 inhibitor in tumors [3] | effect on tumor growth [4] | other results
1 | O=C(c1cc(Cc2n[nH]c(=O)c3ccccc23)ccc1F)N1CCN(C(=O)C2CC2)CC1 [Compound 1, olaparib, reference compound] | did not trigger apoptosis | – | – | – | – | –
2 | CCOC(=O)N1CCN(/[N+]([O-])=N/Oc2ccc([N+](=O)[O-])cc2[N+](=O)[O-])CC1 [Compound 2, O^2-(2,4-dinitrophenyl) 1-[(4-ethoxycarbonyl)piperazin-1-yl]diazen-1-ium-1,2-diolate, reference compound] | – | 1 ± 0.001 | – | – | – | –
3 | O=C(c1cccc(Cc2n[nH]c(=O)c3ccccc23)c1)N1CCN(/[N+]([O-])=N/Oc2ccc([N+](=O)[O-])cc2[N+](=O)[O-])CC1 [Compound 5a] | – | – | 3 to 20 | – | – | –
4 | O=C(c1cc(Cc2n[nH]c(=O)c3ccccc23)ccc1F)N1CCN(/[N+]([O-])=N/Oc2ccc([N+](=O)[O-])cc2[N+](=O)[O-])CC1 [Compound 5b] | strong apoptotic signal | 1 ± 0.007 | 3 to 20 | detected in some tumors | reduced growth of tumors to a lesser extent | DNA strand break damage (Comet assay) (H1703 NSCLC cells): significant DNA strand break damage; enhancement of reaction with GSH when GSTP1 present (recombinant GSTP1): over 10 fold; parent compound in cell lysates (A549 NSCLC cells): not detected; parent compound still present ([1]; 4 mM GSH, after 2 half-lives, LC/MS): 25%
5 | CNc1ccc(C(=O)Oc2cc(O/N=[N+](\[O-])N(C)C)c([N+](=O)[O-])cc2[N+](=O)[O-])cc1 [Compound 8, PABA/NO, reference compound] | – | 1 ± 0.003 | – | – | – | –
6 | CN(C)/[N+]([O-])=N\Oc1cc(O/N=[N+](\[O-])N2CCN(C(=O)c3cc(Cc4n[nH]c(=O)c5ccccc45)ccc3F)CC2)c([N+](=O)[O-])cc1[N+](=O)[O-] [Compound 13] | – | 1 ± 0.004 | – | detected in some tumors | significant reduction of the tumor growth | time to caspase 8 activation ([5]; A549, 1 μM): ≤ 6 h; time to detection of glutathione attached to protein ([5]; A549, nonreducing immunoblot): ≤ 1 h; time to activation of stress kinase p38 ([5]; A549, phosphorylation persisted for 8 h): ≤ 15 min; cytotoxicity in combination with 14 (A549 cells): enhanced toxicity; PARP-1 enzyme inhibition, activated versus prodrug (PARP-1 enzyme): Activated compound is a much better PARP-1 inhibitor than the prodrug
